Ratio and MIC data for 23 compounds are collected here from ChEMBL document CHEMBL2034835, “A solvent free, four-component synthesis and 1,3-dipolar cycloaddition of 4(H)-pyrans with nitrile oxides: synthesis and discovery of antimycobacterial activity of enantiomerically pure 1,2,4-oxadiazoles” (2012).

What is called MIC is the least concentration at which growth counts as inhibited.

Molecules are shown by their SMILES. In brackets after ≈: the same amount, converted by molar mass.

The first test has as its system Mycobacterium tuberculosis. Kind of test: Ratio of ethambutol MIC to compound MIC for Mycobacterium tuberculosis H37Rv. In kind it is functional.
Details: not given
On to `C[C@H](c1ccccc1)N1CC2=C(OC(N)=C(c3nc(-c4ccc(Cl)cc4)no3)C2c2ccc(Cl)cc2Cl)/C(=C/c2ccc(Cl)cc2Cl)C1` (stereo in doubt; 10h), for which the Ratio turned out to be 109.

In another test the test system is Mycobacterium tuberculosis. Kind of test: Antitubercular activity against Mycobacterium tuberculosis H37Rv after 28 days by agar dilution method. In kind it is functional.
Details: not given
Put shortly:
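Agar dilution, following NCCLS guidance, on Middlebrook 7H11 with OADC supplement containing ten-fold serial dilutions of drug. H37Rv inoculum was taken from fresh 7H11/OADC slants, adjusted to 1 mg/mL wet weight in 0.05% Tween 80 saline and diluted 10^-2 to about 10^7 cfu/mL. 5 µL was spotted per tube and incubated at 37 °C for 28 days. MIC is the lowest concentration giving complete growth inhibition.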
Background: Agar dilution tests growth on a series of plates holding different concentrations.
`C[C@H](c1ccccc1)N1CC2=C(OC(N)=C(c3nc(-c4ccc(Cl)cc4)no3)C2c2ccccc2)/C(=C/c2ccccc2)C1` (stereo in doubt; 9b) displayed a minimum inhibitory concentration (MIC) of 5.22 µM (≈ 3.13 µg/mL).
Turning to `C[C@H](c1ccccc1)N1CC2=C(OC(N)=C(c3nc(-c4ccccc4)no3)C2c2cccc3ccccc23)/C(=C/c2cccc3ccccc23)C1` (stereo in doubt; 10i), the MIC is 4.71 µM (≈ 3.13 µg/mL).
Compound `C[C@H](c1ccccc1)N1CC2=C(OC(N)=C(c3nc(-c4ccc(Cl)cc4)no3)C2c2ccccc2)/C(=C/c2ccccc2)C1` (stereo in doubt; 10b) returned an MIC of 2.6 µM (≈ 1.56 µg/mL).
In the case of `C[C@H](c1ccccc1)N1CC2=C(OC(N)=C(c3nc(-c4ccc(Cl)cc4)no3)C2c2ccc(Cl)cc2Cl)/C(=C/c2ccc(Cl)cc2Cl)C1` (stereo in doubt; 10h), the MIC was found to be 0.07 µM (≈ 0.0516 µg/mL).
Same read-out and setting: next, `C[C@H](c1ccccc1)N1CC2=C(OC(N)=C(c3nc(-c4ccc(Cl)cc4)no3)C2c2cccc3ccccc23)/C(=C/c2cccc3ccccc23)C1` (stereo in doubt; 10j): 4.48 µM (≈ 3.13 µg/mL); `C[C@H](c1ccccc1)N1CC2=C(OC(N)=C(c3nc(-c4ccccc4)no3)C2c2ccc(Cl)cc2Cl)/C(=C/c2ccc(Cl)cc2Cl)C1` (stereo in doubt; 10g): 0.57 µM (≈ 0.4 µg/mL); `Cc1ccc(/C=C2\CN([C@H](C)c3ccccc3)CC3=C2OC(N)=C(c2nc(-c4ccc(Cl)cc4)no2)C3c2ccc(C)cc2)cc1` (stereo in doubt; 9d): 2.49 µM (≈ 1.56 µg/mL).
`C[C@H](c1ccccc1)N1CC2=C(OC(N)=C(c3nc(-c4ccccc4)no3)C2c2ccccc2Cl)/C(=C/c2ccccc2Cl)C1` (stereo in doubt; 10e) came in with an MIC of 0.63 µM (≈ 0.399 µg/mL).
Compound `Cc1ccc(/C=C2\CN([C@H](C)c3ccccc3)CC3=C2OC(N)=C(c2nc(-c4ccccc4)no2)C3c2ccc(C)cc2)cc1` (stereo in doubt; 10c) registered an MIC of 5.28 µM (≈ 3.13 µg/mL).
Consider `C[C@H](c1ccccc1)N1CC2=C(OC(N)=C(c3nc(-c4ccc(Cl)cc4)no3)C2c2ccccc2Cl)/C(=C/c2ccccc2Cl)C1` (stereo in doubt; 9f), for which the MIC was 0.6 µM (≈ 0.401 µg/mL).
Consider `C[C@H](c1ccccc1)N1CC2=C(OC(N)=C(c3nc(-c4ccccc4)no3)C2c2ccccc2)/C(=C/c2ccccc2)C1` (stereo in doubt; 9a), for which the MIC was 11.07 µM (≈ 6.25 µg/mL).
As to `C[C@H](c1ccccc1)N1CC2=C(OC(N)=C(c3nc(-c4ccccc4)no3)C2c2cccc3ccccc23)/C(=C/c2cccc3ccccc23)C1` (stereo in doubt; 9i), the MIC is 18.8 µM (≈ 12.5 µg/mL).
Still for that read-out and setting: next, `C[C@H](c1ccccc1)N1CC2=C(OC(N)=C(c3nc(-c4ccc(Cl)cc4)no3)C2c2ccc(Cl)cc2Cl)/C(=C/c2ccc(Cl)cc2Cl)C1` (stereo in doubt; 9h): 0.27 µM (≈ 0.199 µg/mL).
Still for that read-out and setting: next, `C[C@H](c1ccccc1)N1CC2=C(OC(N)=C(c3nc(-c4ccc(Cl)cc4)no3)C2c2ccccc2Cl)/C(=C/c2ccccc2Cl)C1` (stereo in doubt; 10f): 0.15 µM (≈ 0.1 µg/mL).
`C[C@H](c1ccccc1)N1CC2=C(OC(N)=C(c3nc(-c4ccccc4)no3)C2c2ccccc2)/C(=C/c2ccccc2)C1` (stereo in doubt; 10a) returned an MIC of 2.76 µM (≈ 1.56 µg/mL).
Take `Cc1ccc(/C=C2\CN([C@H](C)c3ccccc3)CC3=C2OC(N)=C(c2nc(-c4ccc(Cl)cc4)no2)C3c2ccc(C)cc2)cc1` (stereo in doubt; 10d): the minimum inhibitory concentration (MIC) was 0.64 µM (≈ 0.401 µg/mL).

The same test, now with this note: Mycobacterium tuberculosis, H37Rv, 672 h; read-out: MIC.
In the case of `NNC(=O)c1ccncc1` [ISONIAZID], the minimum inhibitory concentration (MIC) was 0.36 µM (≈ 0.0494 µg/mL).
Regarding `CO[C@H]1/C=C/O[C@@]2(C)Oc3c(C)c(O)c4c(O)c(c(/C=N/N5CCN(C)CC5)c(O)c4c3C2=O)NC(=O)/C(C)=C\C=C\[C@H](C)[C@H](O)[C@@H](C)[C@@H](O)[C@@H](C)[C@H](OC(C)=O)[C@@H]1C` [RIFAMPIN], the minimal inhibitory concentration (MIC) was found to be 0.12 µM (≈ 0.0988 µg/mL).
Consider `C[C@H](c1ccccc1)N1CC2=C(OC(N)=C(c3nc(-c4ccccc4)no3)C2c2ccc(Cl)cc2Cl)/C(=C/c2ccc(Cl)cc2Cl)C1` (stereo in doubt; 9g), for which the MIC amounted to 1.11 µM (≈ 0.78 µg/mL).
For `C[C@H](c1ccccc1)N1CC2=C(OC(N)=C(c3nc(-c4ccc(Cl)cc4)no3)C2c2cccc3ccccc23)/C(=C/c2cccc3ccccc23)C1` (stereo in doubt; 9j), the MIC amounted to 8.94 µM (≈ 6.25 µg/mL).
On the same count and under the same terms, to `C[C@H](c1ccccc1)N1CC2=C(OC(N)=C(c3nc(-c4ccccc4)no3)C2c2ccccc2Cl)/C(=C/c2ccccc2Cl)C1` (stereo in doubt; 9e) belongs 1.23 µM (≈ 0.779 µg/mL); to `Cc1ccc(/C=C2\CN([C@H](C)c3ccccc3)CC3=C2OC(N)=C(c2nc(-c4ccccc4)no2)C3c2ccc(C)cc2)cc1` (stereo in doubt; 9c), 10.5 µM (≈ 6.25 µg/mL); to `CC[C@@H](CO)NCCN[C@@H](CC)CO` [ETHAMBUTOL], 7.64 µM (≈ 1.56 µg/mL).

A further test deals with Mycobacterium tuberculosis. Kind of test: Ratio of ciprofloxacin MIC to compound MIC for Mycobacterium tuberculosis H37Rv. In kind it is functional.
Details: not given
Regarding `C[C@H](c1ccccc1)N1CC2=C(OC(N)=C(c3nc(-c4ccc(Cl)cc4)no3)C2c2ccc(Cl)cc2Cl)/C(=C/c2ccc(Cl)cc2Cl)C1` (stereo in doubt; 10h), the Ratio is 67.3.

The next test deals with Mycobacterium tuberculosis. The test is described as follows: Ratio of rifampicin MIC to compound MIC for Mycobacterium tuberculosis H37Rv. In kind it is functional.
Details: not given
For `C[C@H](c1ccccc1)N1CC2=C(OC(N)=C(c3nc(-c4ccc(Cl)cc4)no3)C2c2ccc(Cl)cc2Cl)/C(=C/c2ccc(Cl)cc2Cl)C1` (stereo in doubt; 10h), the Ratio came out at 1.7.

The next test relates to Mycobacterium tuberculosis. Kind of test: Ratio of isoniazid MIC to compound MIC for Mycobacterium tuberculosis H37Rv. In kind it is functional.
Details: not given
Take `C[C@H](c1ccccc1)N1CC2=C(OC(N)=C(c3nc(-c4ccc(Cl)cc4)no3)C2c2ccc(Cl)cc2Cl)/C(=C/c2ccc(Cl)cc2Cl)C1` (stereo in doubt; 10h): the Ratio was 5.1.
